Activity calls are given as the source filed them. No cut-off for these calls is given here.
Experiments:
[1] = biological target: T1, Sphingosine-1-phosphate transporter SPNS2 (Mus musculus) (UniProt Q91VM4); assay: Inhibition of mouse Spns2 expressed in G418-resistant human HeLa cells assessed as decrease in S1P level at 1 uM incubated for 16 to 18 hrs by LC-MS/MS analysis relative to control; type: cell-based; settings: time 16-18 hrs
T1 sequence (whole entry): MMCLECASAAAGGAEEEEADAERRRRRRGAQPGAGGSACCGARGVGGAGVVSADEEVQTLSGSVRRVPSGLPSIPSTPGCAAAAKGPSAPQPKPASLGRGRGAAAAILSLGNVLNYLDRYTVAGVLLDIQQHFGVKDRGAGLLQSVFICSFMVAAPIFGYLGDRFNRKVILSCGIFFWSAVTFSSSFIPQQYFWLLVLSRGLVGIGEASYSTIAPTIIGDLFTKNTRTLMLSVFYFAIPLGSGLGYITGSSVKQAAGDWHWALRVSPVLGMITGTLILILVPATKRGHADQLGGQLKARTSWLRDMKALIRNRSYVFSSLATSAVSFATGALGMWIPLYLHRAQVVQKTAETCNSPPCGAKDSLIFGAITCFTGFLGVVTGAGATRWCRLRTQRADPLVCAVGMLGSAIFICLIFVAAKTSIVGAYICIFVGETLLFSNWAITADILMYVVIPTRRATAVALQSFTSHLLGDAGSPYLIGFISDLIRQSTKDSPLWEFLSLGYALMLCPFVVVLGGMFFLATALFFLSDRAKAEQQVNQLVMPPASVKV
In short: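 HeLa cells stably transfected with mouse Spns2 (pcDNA3.1; G418-resistant pools). S1P catabolism blocked with 4-deoxypyridoxine 1 mM, NaF 2 mM and Na3VO4 0.2 mM. Near-confluent cells incubated 16–18 h at 37 °C with 1 μM inhibitor in serum-free medium containing 0.2% fatty-acid-free BSA. Medium S1P measured by LC-MS/MS; reported as % decrease versus no-inhibitor control, in duplicate.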

[2] = biological target: T1, Sphingosine-1-phosphate transporter SPNS2 (Mus musculus); assay: Inhibition of mouse Spns2 expressed in G418-resistant human HeLa cells assessed as decrease in S1P level incubated for 16 to 18 hrs by LC-MS/MS analysis; type: cell-based; settings: dose upper 10.0 µM, time 16-18 hrs
In short: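 HeLa pools stably expressing mouse Spns2 (G418-selected), with S1P breakdown blocked by 4-deoxypyridoxine 1 mM, NaF 2 mM and Na3VO4 0.2 mM. Cells exposed for 16–18 h at 37 °C to 1 nM–10 μM inhibitor in serum-free 0.2% fatty-acid-free BSA medium. Released S1P quantified by LC-MS/MS; IC50 from dose–response […].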

[3] = Drug uptake in C57BL/6J mouse plasma at 10 mg/kg, po measured after 4 hrs by LC-MS/MS analysis; type: ADME, organism-based; settings: in vivo
In short: (§1)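 Three female C57BL/6j mice, 8–10 weeks old, given a single 10 mg/kg oral dose. Vehicle: 36.1% PEG400/9.1% ethanol/4.6% solutol/50% H2O. Blood sampled over time after dosing; plasma compound levels quantified by LC-MS/MS.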

[4] = Drug concentration in C57BL/6J mouse plasma at 10 mg/kg, po measured after 8 hrs LC-MS/MS analysis; type: ADME, organism-based; in short: as §1
Mus musculus [5] = assay: In vivo inhibition of Spns2 in C57BL/6J mouse assessed as decrease in lymphocytes count administered orally measured after 4 hrs by LC-MS/MS analysis; type: functional, organism-based; settings: dose 10-100 mg/kg, route po
In short: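 Oral gavage at 10, 30 or 100 mg/kg, or vehicle (36.1% PEG400/9.1% ethanol/4.6% solutol/50% H2O), to five female C57BL/6j mice aged 8–10 weeks. Blood drawn 4 h post dose; lymphocytes counted in 20 μL blood on a haematology analyzer and compared with vehicle.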

Mus musculus [6] = assay: Effect on plasma S1P level in C57BL/6J mouse at 10 to 100 mg/kg, po measured after 4 hrs by LC-MS/MS analysis; type: functional, organism-based; settings: dose 10-100 mg/kg
In short: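 Five female C57BL/6j mice, 8–10 weeks old, dosed by oral gavage at 10, 30 or 100 mg/kg in 36.1% PEG400/9.1% ethanol/4.6% solutol/50% H2O, or vehicle alone. Plasma S1P measured by LC-MS/MS 4 h post dose and expressed relative to vehicle.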

Mus musculus [7] = assay: Effect on plasma S1P level in C57BL/6J mouse at 3 to 30 mg/kg, ip measured after 6 hrs by LC-MS/MS analysis; settings: dose 3-30 mg/kg

inhibition [1] | inhibition [2] | Drug uptake [3] | concentration at 8 h [4] | SMILES | inhibition (Mus musculus [5]) | Activity (Mus musculus [6]) | Activity (Mus musculus [7])
91% | Dose-Dependent Effect | Active | > 500 nM | CCCCCCCCCCc1ccc(NC(=O)N2CCNCC2)cc1.Cl | Dose-Dependent Effect | inactive | inactive
3% |  |  |  | CCCCCCCCCCc1ccc(NC(=O)N2CCN(C)CC2)cc1 |  |  | 
80% |  |  |  | CCCCCCCCCCc1ccc(NC(=O)N2CCN[C@H](C)C2)cc1 |  |  | 
